Results reported in ChEMBL document CHEMBL4513216, “Probing the Open Global Health Chemical Diversity Library for Multistage-Active Starting Points for Next-Generation Antimalarials” (ACS Infect Dis, 2020).

assay: Toxicity liver stage against HepG2, at 10uM; assay type: cell-based; design: test concentration 10 uM, cell line HepG2-A16-CD81EGFP; details: human, HepG2-A16-CD81EGFP cells; read-out: INHIBITION
Summary of the method: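 Uninfected HepG2-A16-CD81EGFP cells, 3 × 10^3 per well, 1536-well, plated on prespotted compound at 10 μM final, parasite-free screening media added to match infected plates; puromycin 10 μM positive, DMSO 0.5% negative; run in parallel with 48 h PbLuc assay at 37 °C, 5% CO2; viability by CellTiter-Glo luminescence, normalized to controls.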

| SMILES | cytotoxicity at 10 µM |
| --- | --- |
| CC(=O)NC[C@@H]1C=C(C)[C@H](CC(=O)NCc2cccnc2)C[C@H]1C(C)C | 4.33% |
| CCOC(=O)C1CCN(C(=O)c2cnn(-c3ccc(C)cc3)c2N)CC1 | 1.84% |
| CC1=Nc2c(c(=O)[nH]n2C(C)C)C(c2cccc(OC(F)F)c2)S1 (centres undefined) | 8.13% |
| CCCc1cc(=O)[nH]c2nnc(SCC(=O)OC)n12 | 12.2% |
| Cc1ccc(S(=O)(=O)Nc2ccc(-n3nnn(C)c3=O)cc2)cc1 | -4.1% |
| O=C(CC(F)(F)F)N1C[C@H]2CN(CC3CC3)C(=O)[C@H]2C1 | 0.493% |
| Cn1nc(CN2CCOCC2)c2c1CN(C(=O)c1ccc[nH]1)C2 | 8.46% |
| CCS(=O)(=O)N1CCC2(CN(C(=O)c3cn(C)cn3)C2)C1 | 6.4% |
| O=C(NCCN1CCCC1)c1cc2c(s1)CCN2C(=O)c1ccccc1 | 0.559% |
| Cc1cccc(NC(=O)c2csc(NCC(C)C)n2)n1 | -3.33% |
| O=C(Cn1nc2c(cc1=O)CCCC2)N[C@@H](Cc1ccccc1)C(=O)O | 3.17% |
| CNC(=O)CS(=O)(=O)C1CCN(S(=O)(=O)c2ccccc2Br)CC1 | -18.3% |
| COc1ccc(NCc2nc(=O)n(CCC(C)C)[nH]2)cc1 | -2.9% |
| CCN1C[C@H]2CCN(C(C)=O)CC[C@H]2S1(=O)=O | 0.0452% |
| O=C(COc1ccccc1)N1CCC[C@]2(C[C@H](OCC3CC3)CO2)C1 | 8.68% |
| Cc1nc(N2CCOCC2)ncc1-c1cc(O)nc(N2CCCC2)n1 | 7.63% |
| Cc1nn(CCNC(=O)c2cc(C3CC3)[nH]n2)c(C)c1Cl | -3.73% |
| COc1ccc2c(=O)ccn(CC(=O)O)c2c1 | 10.2% |
| CC(=O)N1CCCC(c2nccnc2Nc2nc(C)cc(C)n2)C1 (centres undefined) | 1.43% |
| Cc1nn(C)c(C)c1NC(=O)CNC(c1ccccc1)C1CCCC1 (centres undefined) | -0.0764% |
| CC(SCCNS(=O)(=O)c1cnn(C)c1)c1cccs1 (centres undefined) | 12.9% |
| Brc1ccc(CN2CCC(NCc3ncc[nH]3)CC2)cc1 | 14.8% |

| SMILES | cytotoxicity at 10 µM |
| --- | --- |
| CC(C)c1ccc(OCCC(=O)N(C)CC(=O)N(C)C)cc1 | 4.72% |
| Cc1noc(C)c1CN(C)C(=O)C1CCCN1S(N)(=O)=O (centres undefined) | 7.89% |
| NC(=O)C1CCN(S(=O)(=O)c2cnn(-c3ccccc3)c2)CC1 | 8.51% |
| Cc1c(NC(=O)CN(C)S(C)(=O)=O)cccc1OC1CCCC1 | -0.302% |
| CNC(=O)CN(C)CC1(c2ccc(Br)cc2)CC1 | 3.89% |
| c1cc2c(cc1CN1CCN(Cc3noc(C4CC4)n3)CC1)OCO2 | 15.8% |
| Cc1noc(C)c1CC(=O)NCCc1cccs1 | -0.651% |
| CN(C)C1CCCN(C(=O)NCCNC(=O)C2CCCC2)C1 (centres undefined) | -7.4% |
| CN(Cc1ccco1)C(=O)NC(Cn1ccnc1)C(C)(C)C (centres undefined) | -3.36% |
| Cc1noc(C)c1C(=O)NCCN1CCOCC1 | -10.9% |
| CC1CN(S(=O)(=O)c2ccc(F)cc2F)c2cccnc2O1 (centres undefined) | 2.02% |
| CCc1ccc(C(C)NC(=O)CN(C)Cc2ccc(C)o2)cc1 (centres undefined) | 18.4% |
| N#Cc1ccccc1N1CCN(C(=O)NCCN2CCOCC2)CC1 | 1.08% |
| COC(=O)N1CCC(Nc2cccc(F)c2C#N)CC1 | 18.1% |
| COc1cc(CNC(=O)C(C)SC)cc(Br)c1OC (centres undefined) | 0.247% |
| c1ccc(-c2cc(CN3CCc4cncnc4C3)on2)cc1 | 11.3% |
| Cc1ccc(Cl)cc1NC(=O)C1CC(=O)N(Cc2ccccn2)C1 (centres undefined) | 4.67% |
| COCc1csc(NC(=O)N2CCC(Cc3cnn(C)c3)C2)n1 (centres undefined) | 3.13% |
| Cc1cccc(CNC(=O)Nc2cc(C(F)(F)F)c[nH]c2=O)n1 | 0.488% |
| O=C1OCCN1CCS(=O)(=O)c1cccc(Br)c1 | 6.29% |
| CC1CN(C(=O)c2cc[nH]c(=O)c2)c2ccccc21 (centres undefined) | 1.5% |
| CCC1(c2ccc(NS(=O)(=O)c3ccc(Cl)s3)cc2)CCC(=O)NC1=O (centres undefined) | 13.5% |

| SMILES | cytotoxicity at 10 µM |
| --- | --- |
| CNC(=O)C(NC(=O)CCc1cccc(OC2CCCC2)c1)C(C)C (centres undefined) | 10.9% |
| CCn1cc(S(=O)(=O)N2CCC(C)Sc3ccccc32)cn1 (centres undefined) | 3.34% |
| N#Cc1ccc(N2CCCN(c3nccs3)CC2)nc1 | 32.5% |
| CC(Cn1ccnc1)NC(=O)NCCN1CCc2ccccc2C1 (centres undefined) | 7.65% |
| Cc1sc(CS(C)(=O)=O)nc1-c1ccc(Cl)cc1 | -4.07% |
| OCC1CN(Cc2nc(C(F)(F)F)cs2)c2ccccc2O1 (centres undefined) | 3.97% |
| CC(=O)NC1CCCN(C(=O)CNc2cc(Cl)cc(Cl)c2)C1 (centres undefined) | -1.68% |
| CCOCC(=O)NCCc1ccc(I)s1 | -4.76% |
| O=C(NCc1ccc(F)cc1)N1CCC(C2OCCO2)CC1 | -2.39% |
| COCc1noc(-c2ccc(N(C)Cc3ccc(C)o3)nc2)n1 | -3.7% |
| CS(=O)(=O)Nc1ccc2c(c1)NC(=O)CC2c1cnn2cccnc12 (centres undefined) | -1.77% |
| CN1CCN(Cc2c(Cl)ccc(O)c2Cl)CC1C(=O)O (centres undefined) | 9.46% |
| CCc1cnc(NCCCOC2CCCC2)nc1 | -0.0184% |
| CC(C)(C)c1ncc2c(n1)CN(C(=O)c1ccc3[nH]cnc3c1)C2 | -2.62% |
| COCCN1CCN(Cc2nc3c(s2)CCCC3)[C@H]2CS(=O)(=O)C[C@H]21 | 6.81% |
| Cc1nc(N(C)CCCc2nccn2C)c2nc(C)oc2n1 | 5.82% |
| Cc1ncc(CC(=O)N2CCCC(COc3ccc(F)cc3)C2)c(=O)[nH]1 (centres undefined) | -142% |
| O=C(C1CNCCN1C(=O)CCOc1ccccc1)N1CCCC1 (centres undefined) | -7.42% |
| CCc1nc2c(c(N3CCOCC3)n1)CCN(C(=O)N1CCCC1)CC2 | 7.6% |
| c1cc(N2CCC(c3nnc(Cn4ccnc4)n3C3CC3)CC2)ccn1 | -4.31% |
| COc1nc(C)c(C(=O)N2CCN(c3ncccc3C)CC2)s1 | 2.87% |
| CN(Cc1ccc2c(c1)OCO2)C(=O)c1ccc(C2CCCNC2)cc1 (centres undefined) | -11.8% |

| SMILES | cytotoxicity at 10 µM |
| --- | --- |
| Cc1noc(C)c1CN1CC2(CCN(Cc3c[nH]cn3)CC2)CC1=O | 8.62% |
| COc1ccc(CN2CCCC2)cc1Oc1ccc2c(c1)CC(CN)O2 (centres undefined) | -10.5% |
| CS(=O)(=O)N1CCC(Oc2ccc(C(=O)NCCC(N)=O)cc2Cl)CC1 | -1.28% |
| O=c1cc(N2CCCCC2)cnn1Cc1noc(C2CCCO2)n1 (centres undefined) | -47.1% |
| COc1cccc2c1OCC(C(=O)N1CCC(N3CCSCC3)CC1)C2 (centres undefined) | 2.24% |
| COc1ccnc(CNc2nc(C)nc(C)c2C)c1 | -1.7% |
| CC(C)N1CCCC2(CCN(Cc3nncn3C(C)C)C2)C1=O (centres undefined) | -108% |
| Cc1nn(C)c(C)c1-c1nc2cc(S(=O)(=O)N3CCCC3)ccc2n1C | -6.05% |
| Cc1cc(CN2CCC(CNC(=O)c3cnc(C)nc3C)C2)[nH]n1 (centres undefined) | -140% |
| COc1cnc(N2CCC(Oc3ccccc3OC)(C(=O)O)CC2)nc1 | -13.5% |
| COc1ccc(F)c(CN2CCC3(CCC(=O)N(CC(N)=O)C3)CC2)c1 | 12% |
| NC(=O)CN1CCC(C(=O)N2CCCC(OCc3cccnc3)C2)CC1 (centres undefined) | -1.88% |
| Cc1nc(C2CCCN(C(=O)c3ccnc(N(C)C)c3)C2)no1 (centres undefined) | -4.77% |
| CC(C(=O)NC(N)=O)N(C)CCCc1cc(-c2ccccc2)no1 (centres undefined) | -8.63% |
| Cc1noc(C)c1C(=O)N1CCCC(c2cc(C(F)(F)F)[nH]n2)C1 (centres undefined) | -0.855% |
| Cc1cc(NC(=O)CN2CCCC2c2c(C)nn(C)c2Cl)on1 (centres undefined) | -0.945% |
| Cc1ccc(NC2CCN(C(=O)CCc3ccccc3)CC2)nn1 | -10.5% |
| Cc1ncc(CN2CCC(N(C)Cc3noc(C4CC4)n3)C2)s1 (centres undefined) | -3.16% |
| CN(Cc1ccco1)C(=O)c1cccc(N2CCCC2=O)c1 | -4.5% |
| Cc1cc(CN(C)C(=O)NC2CCN(Cc3ccccn3)CC2)no1 | -17.4% |
| O=C1CCc2cc(-c3csc(CCN4CCOC4=O)n3)ccc2N1 | -12.2% |
| CCC(O)CN1CCN(C(=O)c2ccc(N(C)C)nn2)CC1 (centres undefined) | -6.83% |

| SMILES | cytotoxicity at 10 µM |
| --- | --- |
| CCc1nc(C2CCCN2Cc2cc(=O)n(C)c(=O)n2C)no1 (centres undefined) | -11.5% |
| CC(NC(=O)Cn1ccc(=O)n(C)c1=O)c1ccccc1F (centres undefined) | -10.6% |
| CC(=O)Nc1nc(C(=O)N2CCCCC2Cn2cccn2)cs1 (centres undefined) | -31.4% |
| Cc1nc(CN(C)C2CCN(Cc3ccc(C(N)=O)cc3)C2)no1 (centres undefined) | -12.7% |
| Cc1nn(C)c(N2CCOCC2)c1CNCc1ccnn1C | -1.66% |
| Cc1nc(CN2CCCN(C(=O)c3c(C)noc3C)CC2)cs1 | -2.87% |
| O=C(CS(=O)(=O)c1ccccc1Cl)NC1CCCCNC1=O (centres undefined) | -13.2% |
| CN(CC(=O)N1CCCC1c1cnn(C)c1)c1ccc(Cl)cn1 (centres undefined) | -6.14% |
| CCc1ncc(CN(C)C2CCN(C(C)C)CC2)cn1 | -3.91% |
| O=C(N1CCCO1)[C@@]12CCO[C@@H]1CCN(Cc1ccccn1)C2 | 3.98% |
| O=C(N1CCCC1)N1CCO[C@H]2[C@@H](OCc3cccnc3)CC[C@@H]21 | -1.6% |
| O=C(NCc1cnc2n1CCN(Cc1ccsc1)CC2)C1CCC1 | -2.53% |
| CN(C)C(=O)COC[C@H]1CC[C@@H]2[C@@H](CCN2Cc2ccccn2)O1 | -18.7% |
| CSc1ccc(CNC(c2ccccc2F)c2nccn2C)cc1 (centres undefined) | 1.75% |
| COCCN1CCc2cc(C(=O)N(C)C)c(NCC3CC3)nc2CC1 | 4.44% |
| Cc1cccc(CN2CCc3ncnc(N4CCCC4)c3CC2)n1 | -145% |
| CC(C)N1CCOCC2(CCCN(C(=O)c3cn(C)cn3)C2)C1 (centres undefined) | 1.88% |
| Cn1cc(CN2C[C@H](Oc3ncccc3F)[C@H]3OCCC[C@H]32)cn1 | 2.72% |
| CN(C)C(=O)CN1CCCC2(CCN(c3ccc(C#N)cn3)C2)C1 (centres undefined) | 4.01% |
| CC(C)C(=O)N1CCC[C@]2(C(=O)N(C)C)CN(c3ccccn3)C[C@@H]2C1 | 30.7% |
| CC1CCCCN1S(=O)(=O)NCCNC(=O)c1ncccc1O (centres undefined) | 2.34% |
